Test results as given in ChEMBL document CHEMBL3232897, “Synthesis, antiproliferative and antibacterial activity of new amides of salinomycin” (Bioorg Med Chem Lett, 2014).
In brackets after ≈: the same amount, converted by molar mass. Activity calls are given as the source filed them. No cut-off for these calls is given here.

How the values were obtained:
[1] = tested on: HL-60; experiment: Antiproliferative activity against human HL60 cells; assay type: functional, cell-based
Method in brief: (§1)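 IC50 is the concentration giving 50% growth inhibition, reported as mean with SD. HL-60/vinc and LoVo/DX are drug-resistant (MDR) sublines of HL-60 and LoVo. BALB/3T3 is a normal murine embryonic fibroblast line.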

[2] = Antiproliferative activity against human HL60/Vinc cells; assay type: functional, cell-based; method in brief: as §1
[3] = tested on: LoVo; experiment: Antiproliferative activity against human LoVo cells; assay type: functional, cell-based; method in brief: as §1
[4] = Antiproliferative activity against human LoVo/DX cells; assay type: functional, cell-based; method in brief: as §1
[5] = tested on: BALB/3T3; experiment: Antiproliferative activity mouse BALB/3T3 cells; assay type: cell-based; method in brief: as §1
[6] = tested on: HL-60; experiment: Selectivity index, ratio of IC50 for mouse BALB/3T3 cells to IC50 for human HL60 cells; assay type: functional
Method in brief: (§2)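 Selectivity index is the IC50 in normal murine embryonic fibroblasts (BALB/3T3) divided by the IC50 in the respective cancer line (HL-60, HL-60/vinc, LoVo or LoVo/DX). Each IC50 is the concentration giving 50% growth inhibition. SI >1.0 is taken as favourable.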

[7] = Selectivity index, ratio of IC50 for mouse BALB/3T3 cells to IC50 for human HL60/Vinc cells; assay type: functional; method in brief: as §2
[8] = tested on: HL-60; experiment: Resistance index, ratio of IC50 for human HL60/Vinc cells to IC50 for human HL60 cells; assay type: functional
Method in brief: (§3)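 Index of resistance is the IC50 in the resistant subline (HL-60/vinc or LoVo/DX) divided by the IC50 in its parental line (HL-60 or LoVo). Each IC50 is the concentration giving 50% growth inhibition. Bands are 0–2 sensitive, 2–10 moderate, above 10 strongly resistant.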

[9] = tested on: LoVo; experiment: Selectivity index, ratio of IC50 for mouse BALB/3T3 cells to IC50 for human LoVo cells; assay type: functional; method in brief: as §2
[10] = Selectivity index, ratio of IC50 for mouse BALB/3T3 cells to IC50 for human LoVo/DX cells; assay type: functional; method in brief: as §2
[11] = tested on: LoVo; experiment: Resistance index, ratio of IC50 for human LoVo/DX cells to IC50 for human LoVo cells; assay type: functional; method in brief: as §3
[12] = tested on: Staphylococcus aureus; experiment: Antibacterial activity against Staphylococcus aureus NCTC 4163; assay type: functional
[13] = tested on: Staphylococcus aureus; experiment: Antibacterial activity against Staphylococcus aureus ATCC 25923; assay type: functional
[14] = tested on: Staphylococcus aureus; experiment: Antibacterial activity against Staphylococcus aureus ATCC 6538; assay type: functional
[15] = tested on: Staphylococcus aureus; experiment: Antibacterial activity against Staphylococcus aureus ATCC 29213; assay type: functional
[16] = tested on: Staphylococcus epidermidis; experiment: Antibacterial activity against Staphylococcus epidermidis ATCC 12228; assay type: functional
Method in brief: (§4)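 In vitro antibacterial test on Staphylococcus strains, including MRSE clinical isolates. Read-outs were growth inhibition zone (mm) and MIC (µg/ml). Ciprofloxacin was the reference antibiotic.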

[17] = tested on: Staphylococcus epidermidis; experiment: Antibacterial activity against Staphylococcus epidermidis ATCC 35984; assay type: functional; method in brief: as §4
[18] = tested on: Staphylococcus epidermidis; experiment: Antibacterial activity against methicillin-resistant Staphylococcus epidermidis 459/11; assay type: functional; method in brief: as §4
[19] = tested on: Staphylococcus epidermidis; experiment: Antibacterial activity against methicillin-resistant Staphylococcus epidermidis 460/11; assay type: functional; method in brief: as §4
[20] = tested on: Staphylococcus epidermidis; experiment: Antibacterial activity against methicillin-resistant Staphylococcus epidermidis 461/11; assay type: functional; method in brief: as §4
[21] = tested on: Staphylococcus epidermidis; experiment: Antibacterial activity against methicillin-resistant Staphylococcus epidermidis 466/11; assay type: functional; method in brief: as §4
[22] = tested on: Staphylococcus epidermidis; experiment: Antibacterial activity against methicillin-resistant Staphylococcus epidermidis 467/11; assay type: functional; method in brief: as §4
[23] = tested on: Staphylococcus epidermidis; experiment: Antibacterial activity against methicillin-resistant Staphylococcus epidermidis 468/11; assay type: functional; method in brief: as §4
[24] = tested on: Staphylococcus epidermidis; experiment: Antibacterial activity against methicillin-resistant Staphylococcus epidermidis 469/11; assay type: functional; method in brief: as §4
[25] = tested on: Staphylococcus epidermidis; experiment: Antibacterial activity against methicillin-resistant Staphylococcus epidermidis 470/11; assay type: functional; method in brief: as §4
[26] = tested on: Staphylococcus epidermidis; experiment: Antibacterial activity against methicillin-resistant Staphylococcus epidermidis 488/11; assay type: functional; method in brief: as §4
[27] = tested on: Staphylococcus epidermidis; experiment: Antibacterial activity against methicillin-resistant Staphylococcus epidermidis 489/11; assay type: functional; method in brief: as §4
[28] = species: Homo sapiens; experiment: Antiproliferative activity against human HL60/Vinc cells up to 100 ug/ml; assay type: functional, cell-based
[29] = tested on: BALB/3T3; experiment: Antiproliferative activity mouse BALB/3T3 cells up to 100 ug/ml; assay type: cell-based

SMILES	IC50 [1]	IC50 [3]	IC50 [4]	Ratio IC50 [11]	MIC [12]	MIC [13]	MIC [14]	MIC [15]	MIC [16]	MIC [17]	MIC [18]	MIC [19]	MIC [20]	MIC [21]	MIC [22]	MIC [23]	MIC [24]	MIC [25]	MIC [26]	MIC [27]	other results
CC[C@@H](C(=O)[C@@H](C)[C@@H](O)[C@H](C)[C@@H]1O[C@@H]([C@@H](CC)C(=O)NCCCCN)CC[C@@H]1C)[C@H]1O[C@]2(C=C[C@@H](O)[C@]3(CC[C@@](C)([C@H]4CC[C@](O)(CC)[C@H](C)O4)O3)O2)[C@H](C)C[C@@H]1C	3.7 µM	21.9 µM	12.6 µM	0.58	32 µg/mL (≈ 39 µM)	32 µg/mL (≈ 39 µM)	32 µg/mL (≈ 39 µM)	64 µg/mL (≈ 77.9 µM)	64 µg/mL (≈ 77.9 µM)	32 µg/mL (≈ 39 µM)	32 µg/mL (≈ 39 µM)	64 µg/mL (≈ 77.9 µM)	64 µg/mL (≈ 77.9 µM)	64 µg/mL (≈ 77.9 µM)	32 µg/mL (≈ 39 µM)	32 µg/mL (≈ 39 µM)	64 µg/mL (≈ 77.9 µM)	64 µg/mL (≈ 77.9 µM)	64 µg/mL (≈ 77.9 µM)	32 µg/mL (≈ 39 µM)	IC50 [2]: 23.1 µM; IC50 [5]: 35.1 µM; Ratio IC50 [6]: 9.47; Ratio IC50 [7]: 1.52; Ratio IC50 [8]: 6.22; Ratio IC50 [9]: 1.6; Ratio IC50 [10]: 2.78
CC[C@@H](C(=O)[C@@H](C)[C@@H](O)[C@H](C)[C@@H]1O[C@@H]([C@@H](CC)C(=O)O)CC[C@@H]1C)[C@H]1O[C@]2(C=C[C@@H](O)[C@]3(CC[C@@](C)([C@H]4CC[C@](O)(CC)[C@H](C)O4)O3)O2)[C@H](C)C[C@@H]1C [SALINOMYCIN]	1.2 µM	1.5 µM	1 µM	0.65	2 µg/mL (≈ 2.66 µM)	2 µg/mL (≈ 2.66 µM)	2 µg/mL (≈ 2.66 µM)	4 µg/mL (≈ 5.33 µM)	2 µg/mL (≈ 2.66 µM)	2 µg/mL (≈ 2.66 µM)	16 µg/mL (≈ 21.3 µM)	16 µg/mL (≈ 21.3 µM)	16 µg/mL (≈ 21.3 µM)	8 µg/mL (≈ 10.7 µM)	16 µg/mL (≈ 21.3 µM)	8 µg/mL (≈ 10.7 µM)	16 µg/mL (≈ 21.3 µM)	16 µg/mL (≈ 21.3 µM)	16 µg/mL (≈ 21.3 µM)	16 µg/mL (≈ 21.3 µM)	IC50 [2]: 4.7 µM; IC50 [5]: 25.8 µM; Ratio IC50 [6]: 22.07; Ratio IC50 [7]: 5.45; Ratio IC50 [8]: 4.05; Ratio IC50 [9]: 16.88; Ratio IC50 [10]: 26.08
CC[C@@H](C(=O)[C@@H](C)[C@@H](O)[C@H](C)[C@@H]1O[C@@H]([C@@H](CC)C(=O)Nc2ccc(-c3ccc(NC(=O)[C@H](CC)[C@H]4CC[C@H](C)[C@H]([C@@H](C)[C@H](O)[C@H](C)C(=O)[C@H](CC)[C@H]5O[C@]6(C=C[C@@H](O)[C@]7(CC[C@@](C)([C@H]8CC[C@](O)(CC)[C@H](C)O8)O7)O6)[C@H](C)C[C@@H]5C)O4)cc3)cc2)CC[C@@H]1C)[C@H]1O[C@]2(C=C[C@@H](O)[C@]3(CC[C@@](C)([C@H]4CC[C@](O)(CC)[C@H](C)O4)O3)O2)[C@H](C)C[C@@H]1C	4.4 µM	8.4 µM	3.1 µM	0.38	16 µg/mL (≈ 9.7 µM)	32 µg/mL (≈ 19.4 µM)	32 µg/mL (≈ 19.4 µM)	32 µg/mL (≈ 19.4 µM)	32 µg/mL (≈ 19.4 µM)	32 µg/mL (≈ 19.4 µM)	32 µg/mL (≈ 19.4 µM)	64 µg/mL (≈ 38.8 µM)	32 µg/mL (≈ 19.4 µM)	32 µg/mL (≈ 19.4 µM)	16 µg/mL (≈ 9.7 µM)	32 µg/mL (≈ 19.4 µM)	64 µg/mL (≈ 38.8 µM)	64 µg/mL (≈ 38.8 µM)	32 µg/mL (≈ 19.4 µM)	32 µg/mL (≈ 19.4 µM)	inhibition [28]: inactive; Activity [29]: Non-toxic
CC[C@@H](C(=O)[C@@H](C)[C@@H](O)[C@H](C)[C@@H]1O[C@@H]([C@@H](CC)C(=O)NCCS)CC[C@@H]1C)[C@H]1O[C@]2(C=C[C@@H](O)[C@]3(CC[C@@](C)([C@H]4CC[C@](O)(CC)[C@H](C)O4)O3)O2)[C@H](C)C[C@@H]1C	3.1 µM	26.5 µM	28.5 µM	1.07	16 µg/mL (≈ 19.7 µM)	16 µg/mL (≈ 19.7 µM)	16 µg/mL (≈ 19.7 µM)	32 µg/mL (≈ 39.5 µM)	32 µg/mL (≈ 39.5 µM)	32 µg/mL (≈ 39.5 µM)	32 µg/mL (≈ 39.5 µM)	32 µg/mL (≈ 39.5 µM)	32 µg/mL (≈ 39.5 µM)	32 µg/mL (≈ 39.5 µM)	32 µg/mL (≈ 39.5 µM)	64 µg/mL (≈ 79 µM)	64 µg/mL (≈ 79 µM)	64 µg/mL (≈ 79 µM)	32 µg/mL (≈ 39.5 µM)	32 µg/mL (≈ 39.5 µM)	IC50 [2]: 34 µM; IC50 [5]: 17.1 µM; Ratio IC50 [6]: 5.53; Ratio IC50 [7]: 0.5; Ratio IC50 [8]: 10.99; Ratio IC50 [9]: 0.65; Ratio IC50 [10]: 0.6
CC[C@@H](C(=O)[C@@H](C)[C@@H](O)[C@H](C)[C@@H]1O[C@@H]([C@@H](CC)C(=O)NCCOCCO)CC[C@@H]1C)[C@H]1O[C@]2(C=C[C@@H](O)[C@]3(CC[C@@](C)([C@H]4CC[C@](O)(CC)[C@H](C)O4)O3)O2)[C@H](C)C[C@@H]1C	17.8 µM	36.7 µM	14.3 µM	0.39	32 µg/mL (≈ 38.2 µM)	32 µg/mL (≈ 38.2 µM)	32 µg/mL (≈ 38.2 µM)	64 µg/mL (≈ 76.4 µM)	64 µg/mL (≈ 76.4 µM)	64 µg/mL (≈ 76.4 µM)	32 µg/mL (≈ 38.2 µM)	64 µg/mL (≈ 76.4 µM)	64 µg/mL (≈ 76.4 µM)	64 µg/mL (≈ 76.4 µM)	32 µg/mL (≈ 38.2 µM)	64 µg/mL (≈ 76.4 µM)	64 µg/mL (≈ 76.4 µM)	64 µg/mL (≈ 76.4 µM)	64 µg/mL (≈ 76.4 µM)	64 µg/mL (≈ 76.4 µM)	IC50 [2]: 30.9 µM; IC50 [5]: 39.4 µM; Ratio IC50 [6]: 2.22; Ratio IC50 [7]: 1.28; Ratio IC50 [8]: 1.74; Ratio IC50 [9]: 1.08; Ratio IC50 [10]: 2.76
